This is an account of results in ChEMBL document CHEMBL4145674, “Discovery of 3-Benzyl-1-( trans-4-((5-cyanopyridin-2-yl)amino)cyclohexyl)-1-arylurea Derivatives as Novel and Selective Cyclin-Dependent Kinase 12 (CDK12) Inhibitors” (J Med Chem, 2018).

For one data set, the target named is CDK12/Cyclin K (Homo sapiens, UniProt Q9NYV4). Put plainly: Inhibition of N-terminal FLAG-tagged human full-length CDK12 (1 to 1490 residues)/N-terminal His-tagged CycK (1 to 580 residues) expressed in Sf9 cells assessed as reduction in ATP-dependent ULight-4E-BP1 (Thr37/Thr46) substrate peptide phosphorylation pre-incubated for 60 mins by LANCE Ultra assay. For orientation: TR-FRET usually uses a lanthanide donor and a delayed reading to cut background.
Sequence of CDK12/Cyclin K (O75909 whole entry, the tested form may be a part): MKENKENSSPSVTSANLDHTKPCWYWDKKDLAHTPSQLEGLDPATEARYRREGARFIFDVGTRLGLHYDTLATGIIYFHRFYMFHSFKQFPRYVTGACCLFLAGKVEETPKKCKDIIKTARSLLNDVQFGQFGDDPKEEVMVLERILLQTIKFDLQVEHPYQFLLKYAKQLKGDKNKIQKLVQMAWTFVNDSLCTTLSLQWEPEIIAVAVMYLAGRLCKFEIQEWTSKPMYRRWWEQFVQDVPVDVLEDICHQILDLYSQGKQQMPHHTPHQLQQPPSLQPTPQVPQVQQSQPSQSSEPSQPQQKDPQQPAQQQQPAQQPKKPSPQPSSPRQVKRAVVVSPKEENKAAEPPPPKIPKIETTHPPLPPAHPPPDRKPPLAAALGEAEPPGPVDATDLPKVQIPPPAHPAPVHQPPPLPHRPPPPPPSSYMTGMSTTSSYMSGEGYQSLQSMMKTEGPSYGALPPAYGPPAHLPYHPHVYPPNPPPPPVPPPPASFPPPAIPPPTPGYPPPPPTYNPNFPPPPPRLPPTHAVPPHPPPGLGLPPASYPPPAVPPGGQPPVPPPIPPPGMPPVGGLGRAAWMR
Sequence of CDK12/Cyclin K (Q9NYV4 whole entry, the tested form may be a part): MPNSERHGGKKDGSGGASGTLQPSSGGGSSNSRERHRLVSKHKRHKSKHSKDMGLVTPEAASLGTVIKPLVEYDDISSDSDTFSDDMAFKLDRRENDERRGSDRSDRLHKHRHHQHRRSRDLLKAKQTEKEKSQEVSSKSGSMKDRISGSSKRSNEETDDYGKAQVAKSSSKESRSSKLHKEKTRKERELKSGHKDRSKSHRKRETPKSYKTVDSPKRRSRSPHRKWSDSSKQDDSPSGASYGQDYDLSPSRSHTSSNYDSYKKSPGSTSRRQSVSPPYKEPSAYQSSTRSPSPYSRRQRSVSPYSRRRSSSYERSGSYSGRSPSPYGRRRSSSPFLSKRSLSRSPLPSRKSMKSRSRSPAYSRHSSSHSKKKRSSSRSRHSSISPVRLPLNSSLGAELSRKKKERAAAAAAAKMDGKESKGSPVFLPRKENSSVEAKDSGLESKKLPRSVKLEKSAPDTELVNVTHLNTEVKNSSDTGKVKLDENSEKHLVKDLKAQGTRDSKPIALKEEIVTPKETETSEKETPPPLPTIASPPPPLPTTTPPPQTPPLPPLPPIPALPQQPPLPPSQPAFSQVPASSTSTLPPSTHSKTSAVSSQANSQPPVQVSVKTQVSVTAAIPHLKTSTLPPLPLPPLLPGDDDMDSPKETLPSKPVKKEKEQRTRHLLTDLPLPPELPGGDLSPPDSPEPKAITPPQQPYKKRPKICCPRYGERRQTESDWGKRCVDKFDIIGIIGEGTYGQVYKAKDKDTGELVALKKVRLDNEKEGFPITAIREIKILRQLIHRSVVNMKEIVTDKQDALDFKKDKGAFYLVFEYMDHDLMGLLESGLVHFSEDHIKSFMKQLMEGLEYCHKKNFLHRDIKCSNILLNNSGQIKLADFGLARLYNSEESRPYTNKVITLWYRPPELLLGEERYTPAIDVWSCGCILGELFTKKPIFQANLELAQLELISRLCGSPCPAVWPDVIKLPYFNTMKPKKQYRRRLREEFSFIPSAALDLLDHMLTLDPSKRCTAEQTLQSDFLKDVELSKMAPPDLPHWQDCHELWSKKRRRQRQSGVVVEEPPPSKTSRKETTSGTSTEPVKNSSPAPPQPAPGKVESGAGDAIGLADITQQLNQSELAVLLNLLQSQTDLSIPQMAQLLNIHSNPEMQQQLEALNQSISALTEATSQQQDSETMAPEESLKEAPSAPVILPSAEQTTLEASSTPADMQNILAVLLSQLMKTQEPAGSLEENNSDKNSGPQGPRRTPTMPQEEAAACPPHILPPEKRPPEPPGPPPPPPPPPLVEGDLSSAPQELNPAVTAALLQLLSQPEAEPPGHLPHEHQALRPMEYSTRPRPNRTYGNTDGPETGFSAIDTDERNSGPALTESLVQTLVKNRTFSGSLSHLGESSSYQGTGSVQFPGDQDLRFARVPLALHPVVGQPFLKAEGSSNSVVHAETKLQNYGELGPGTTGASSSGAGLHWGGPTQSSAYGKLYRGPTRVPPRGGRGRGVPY

The target of another data set is CDK2/Cyclin A2 (Homo sapiens, UniProt P24941). Put plainly: Inhibition of GST-tagged human CDK2/CCNA2 (04 to 103 residues) pre-incubated for 5 mins before addition of histone H1 substrate and [gamma-33P]ATP and measured after 20 mins by radiometric assay. In kind it is protein-complex assay. The method in brief: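 GST-CDK2/CCNA2 at 1.8 mU/well in 25 mM HEPES pH 7.5, 10 mM Mg acetate, 1 mM DTT. Compound and enzyme together 5 min at room temperature before ATP start. Final levels: histone H1 1 μg/well, [γ-33P]ATP 500 nM. Reaction 20 min at room temperature, stopped with 10% TCA. Filter capture, phosphoric acid wash, scintillation counting. IC50 reported.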

The target of another data set is CDK9/cyclin T1 (Homo sapiens, UniProt P50750). The format is protein-complex assay.
Sequence of CDK9/cyclin T1 (O60563 whole entry): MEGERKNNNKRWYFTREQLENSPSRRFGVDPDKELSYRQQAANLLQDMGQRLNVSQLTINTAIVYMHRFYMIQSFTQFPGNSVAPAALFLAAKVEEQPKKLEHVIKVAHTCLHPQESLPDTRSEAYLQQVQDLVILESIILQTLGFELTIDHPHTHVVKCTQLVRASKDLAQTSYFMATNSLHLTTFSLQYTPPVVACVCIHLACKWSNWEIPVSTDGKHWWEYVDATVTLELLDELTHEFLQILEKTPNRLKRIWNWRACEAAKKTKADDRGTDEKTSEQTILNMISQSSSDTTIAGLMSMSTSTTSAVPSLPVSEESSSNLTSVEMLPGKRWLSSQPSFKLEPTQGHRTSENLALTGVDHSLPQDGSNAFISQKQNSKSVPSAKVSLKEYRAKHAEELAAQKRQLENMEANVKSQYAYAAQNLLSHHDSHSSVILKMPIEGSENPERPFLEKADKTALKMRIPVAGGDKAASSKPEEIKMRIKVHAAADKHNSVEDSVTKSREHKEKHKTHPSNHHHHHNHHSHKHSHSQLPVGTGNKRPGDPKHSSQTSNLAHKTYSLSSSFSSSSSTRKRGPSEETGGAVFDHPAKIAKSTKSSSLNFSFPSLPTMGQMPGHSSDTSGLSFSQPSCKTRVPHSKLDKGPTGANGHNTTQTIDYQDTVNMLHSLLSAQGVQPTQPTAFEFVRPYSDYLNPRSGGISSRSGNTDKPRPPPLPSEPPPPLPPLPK
Sequence of CDK9/cyclin T1 (P50750 whole entry): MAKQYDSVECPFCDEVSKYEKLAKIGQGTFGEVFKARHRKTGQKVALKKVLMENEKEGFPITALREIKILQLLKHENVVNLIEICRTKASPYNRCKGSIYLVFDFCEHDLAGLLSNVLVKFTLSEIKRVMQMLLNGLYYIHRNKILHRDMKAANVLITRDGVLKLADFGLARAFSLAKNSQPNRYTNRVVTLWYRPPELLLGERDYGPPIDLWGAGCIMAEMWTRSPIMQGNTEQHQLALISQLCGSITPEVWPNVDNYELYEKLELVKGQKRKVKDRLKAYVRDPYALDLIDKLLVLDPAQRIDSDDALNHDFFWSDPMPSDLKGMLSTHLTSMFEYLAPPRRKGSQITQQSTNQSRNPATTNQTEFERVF
Data set [1] can be described thus: Partition coefficient between 1-octanol and aqueous buffer, log D of the compound at pH 7.4 buffer by chromatography. The format is physicochemical. The settings on record: 1-octanol/aqueous buffer. The method in brief: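 log D as octanol/buffer partition at pH 7.4, determined chromatographically.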
Data set [2] is described as follows: Solubility in aqueous buffer solution at pH 6.8 by UV absorbance spectroscopy. The format is physicochemical. Put shortly: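 Compound in DMSO spiked into aqueous buffer pH 6.8 and incubated. Precipitate removed by filtration, dissolved compound quantified by UV absorbance of the filtrate.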
A short description of data set [3]: Permeability of the compound at 10 umol/L incubated for 3 hrs by LC/MS/MS detection based PAMPA method. The format is ADME. The settings on record: read-out: permeability. Put shortly:
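PAMPA: donor buffer pH 7.4 holding 10 μmol/L compound; acceptor filter coated with GIT-0 lipid, acceptor sink buffer. 3 h at room temperature. Compound in donor and acceptor wells quantified by LC/MS/MS.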
(The PAMPA barrier holds no transporters, so it reflects passive diffusion.)

Another data set is filed under the species Homo sapiens. The experiment in a line: Selectivity index, ratio of IC50 for inhibition of GST-tagged human CDK2/CCNA2 (04 to 103 residues) to IC50 for inhibition of N-terminal FLAG-tagged human full-length CDK12 (1 to 1490 residues)/N-terminal His-tagged CycK (1 to 580 residues) expressed in Sf9 cells. The method in brief: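 Ratio of two IC50s. CDK2/CCNA2: radiometric assay, 1.8 mU/well enzyme, histone H1 (1 μg/well), 500 nM [γ-33P]ATP, 5 min compound preincubation, 20 min at room temperature, TCA stop, filter-bound counts. In-house CDK12/CycK (30 nM): LANCE TR-FRET, ULight-4E-BP1 peptide 150 nM, ATP 10 μM, HEPES pH 7.5, 60 min preincubation, EDTA/Eu-antibody stop.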

The target in another data set is CDK8/Cyclin C (Homo sapiens, UniProt P49336). Put plainly: Inhibition of GST-tagged human CDK8/CycC (04 to 109 residues) using kinase tracer 236 probe incubated for 60 mins by TR-FRET assay. The format is protein-complex assay.
Sequence of CDK8/Cyclin C (P49336 whole entry, the tested form may be a part): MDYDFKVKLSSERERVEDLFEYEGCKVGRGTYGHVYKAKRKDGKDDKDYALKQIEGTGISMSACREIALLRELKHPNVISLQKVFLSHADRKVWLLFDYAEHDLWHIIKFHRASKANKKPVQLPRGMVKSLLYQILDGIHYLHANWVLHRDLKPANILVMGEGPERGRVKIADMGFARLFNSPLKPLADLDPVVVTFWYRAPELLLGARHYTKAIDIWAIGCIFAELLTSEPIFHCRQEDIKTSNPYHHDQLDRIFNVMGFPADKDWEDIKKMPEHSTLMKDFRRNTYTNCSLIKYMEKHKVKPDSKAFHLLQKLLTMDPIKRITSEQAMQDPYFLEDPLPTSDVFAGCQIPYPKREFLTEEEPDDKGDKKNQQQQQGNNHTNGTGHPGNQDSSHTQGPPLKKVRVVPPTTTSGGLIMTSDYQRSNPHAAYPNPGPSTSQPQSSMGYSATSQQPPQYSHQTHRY
Sequence of CDK8/Cyclin C (P24863 whole entry, further chain, the tested form may be a part): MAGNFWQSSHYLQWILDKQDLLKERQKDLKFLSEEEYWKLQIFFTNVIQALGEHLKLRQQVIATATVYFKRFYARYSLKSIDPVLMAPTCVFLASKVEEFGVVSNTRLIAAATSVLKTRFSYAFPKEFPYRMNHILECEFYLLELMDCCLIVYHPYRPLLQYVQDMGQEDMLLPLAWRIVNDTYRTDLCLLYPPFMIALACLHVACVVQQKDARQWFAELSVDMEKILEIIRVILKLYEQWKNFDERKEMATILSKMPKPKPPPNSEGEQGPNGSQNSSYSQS
The target in another data set is CDK7/Cyclin H/MNAT1 (Homo sapiens, UniProt P50613).
Sequence of CDK7/Cyclin H/MNAT1 (P51946 whole entry): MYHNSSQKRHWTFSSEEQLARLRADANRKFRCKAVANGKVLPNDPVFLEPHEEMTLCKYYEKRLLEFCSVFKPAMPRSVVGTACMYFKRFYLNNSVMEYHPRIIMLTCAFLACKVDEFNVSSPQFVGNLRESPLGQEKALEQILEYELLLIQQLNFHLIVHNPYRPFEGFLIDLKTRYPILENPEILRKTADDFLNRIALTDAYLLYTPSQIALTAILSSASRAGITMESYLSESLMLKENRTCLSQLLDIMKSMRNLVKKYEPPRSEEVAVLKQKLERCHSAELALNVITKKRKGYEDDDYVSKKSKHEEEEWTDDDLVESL
Sequence of CDK7/Cyclin H/MNAT1 (P50613 whole entry): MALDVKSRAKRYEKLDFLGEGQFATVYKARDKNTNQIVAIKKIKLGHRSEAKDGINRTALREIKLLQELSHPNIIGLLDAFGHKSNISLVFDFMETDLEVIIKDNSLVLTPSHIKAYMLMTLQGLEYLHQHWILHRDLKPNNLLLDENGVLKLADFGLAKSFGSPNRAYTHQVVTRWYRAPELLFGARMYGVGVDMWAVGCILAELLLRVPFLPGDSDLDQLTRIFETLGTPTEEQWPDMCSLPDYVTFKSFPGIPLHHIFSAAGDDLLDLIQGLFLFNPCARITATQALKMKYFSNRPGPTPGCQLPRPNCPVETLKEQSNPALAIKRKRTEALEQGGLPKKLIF
Sequence of CDK7/Cyclin H/MNAT1 (P51948 whole entry, further chain): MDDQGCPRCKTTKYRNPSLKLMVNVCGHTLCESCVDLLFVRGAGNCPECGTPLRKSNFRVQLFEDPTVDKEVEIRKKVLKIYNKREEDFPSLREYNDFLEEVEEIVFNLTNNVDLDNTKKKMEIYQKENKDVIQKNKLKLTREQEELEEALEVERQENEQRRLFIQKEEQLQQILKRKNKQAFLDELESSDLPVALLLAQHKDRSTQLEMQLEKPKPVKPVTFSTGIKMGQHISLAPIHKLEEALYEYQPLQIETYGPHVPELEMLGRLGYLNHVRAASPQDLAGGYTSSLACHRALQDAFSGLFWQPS
For data set [4], the target named is Cyclin-dependent kinase 12 (Homo sapiens, UniProt Q9NYV4). The experiment in a line: Time dependent inhibition of human CDK12 incubated for 0 to 5 hrs using ULight-4E-BP1 (Thr37/Thr46) substrate by LANCE system based assay.
Sequence of Cyclin-dependent kinase 12 (Q9NYV4 whole entry, looked up): as the sequence (Q9NYV4 whole entry, the tested form may be a part) above

pIC50: −log10 of the molar value. In brackets after ≈: the same amount, converted by molar mass. Activity calls are given as the source filed them. The rule behind the calls is not given here.

Broadly, the pIC50 is −log10 of the IC50, conventionally taken in molar units. As for `Cn1cc(-c2ccc(C(=O)N3CCC(Nc4ccc(C#N)cn4)CC3)cc2)cn1`, the negative-log IC50 (pIC50) at CDK12/Cyclin K is 4.64.
For `CC(=O)N(c1ccc(-c2cnn(C)c2)cc1)[C@H]1CC[C@H](Nc2ncc3ccccc3n2)CC1`, the pIC50 is 7.89 at CDK12/Cyclin K and 7.62 at CDK2/Cyclin A2.
Taken in the same sequence, the figures for `CN(c1ccc(C#N)cn1)C1CCN(S(=O)(=O)c2ccc(-c3cnn(C)c3)cc2)CC1` were < 4.52 and 4.17.
For the compound `Cn1cc(-c2ccc(S(=O)(=O)N3CCC(Nc4cc(C#N)ccn4)CC3)cc2)cn1`, the negative-log IC50 (pIC50) at CDK12/Cyclin K is < 4.52; on CDK2/Cyclin A2 it was 7.49.
In general, chromatographic logD refers to a lipophilicity value derived from retention on a column. For orientation: solubility means the dissolved amount per volume that the medium holds. As to `Cn1cc(-c2ccc(N(C(=O)NCc3ccccc3)[C@H]3CC[C@H](Nc4ccc(C#N)cn4)CC3)cc2)cn1`, the results for the negative logarithm of the IC50 (pIC50) against CDK9/cyclin T1, on CDK12/Cyclin K and against CDK2/Cyclin A2 were < 4.52, 7.20 and < 4.00, respectively. Moreover, in data set [1], the chromatographic logD worked out at 2.8. For the same compound, in data set [2], the concentration in solution (solubility) came to 0.33 µg/mL (≈ 0.653 µM). For the same compound, in data set [3], the Papp at 3 h, 10 µM is 28.8 ×10⁻⁶ cm/s. Also, the Ratio IC50 in the data set filed under Homo sapiens is > 800.
`Cn1cc(-c2ccc(S(=O)(=O)N3CCC(Nc4ccc(C#N)cc4)CC3)cc2)cn1`: the pIC50 on CDK12/Cyclin K is < 4.52.
`CCNC(=O)N(c1ccc(-c2cnn(C)c2)cc1)[C@H]1CC[C@H](Nc2ccc(C#N)cn2)CC1`: the pIC50 on CDK12/Cyclin K is 6.34; against CDK2/Cyclin A2, 5.32.
Take `Cn1ccc(-c2ccc(N(C(=O)NCc3ccccc3)[C@H]3CC[C@H](Nc4ccc(C#N)cn4)CC3)cc2)cc1=O`: the negative logarithm of the IC50 (pIC50) was < 4.52 at CDK9/cyclin T1, 7.36 on CDK12/Cyclin K and < 4.00 on CDK2/Cyclin A2. Moreover, in [1], the chromatographic logD came out at 2.3. Also, the solubility in data set [2] was < 0.08 µg/mL. The Papp at 3 h, 10 µM in data set [3] turned out to be 24.7 ×10⁻⁶ cm/s.
On to `Cn1cc(-c2ccc(S(=O)(=O)N3CCC(Nc4ccccn4)CC3)cc2)cn1`, for which the negative-log IC50 (pIC50) on CDK12/Cyclin K is < 4.52; at CDK2/Cyclin A2, 5.92.
As to `Cn1cc(-c2ccc(S(=O)(=O)N3CCC(Nc4ccc(C#N)cn4)CC3)cc2)cn1`, the pIC50 against CDK9/cyclin T1 is < 4.52; on CDK8/Cyclin C, < 5.00; at CDK12/Cyclin K, 6.44; against CDK7/Cyclin H/MNAT1, < 5.00; against CDK2/Cyclin A2, 8.00.
On to `Cn1cc(-c2ccc(N[C@H]3CC[C@H](Nc4ccc(C#N)cn4)CC3)cc2)cn1`, for which the negative-log IC50 (pIC50) on CDK12/Cyclin K was 5.07; at CDK2/Cyclin A2 it was 5.01.
Taken in the same sequence, the figures for `COc1ccc(NC2CCN(S(=O)(=O)c3ccc(-c4cnn(C)c4)cc3)CC2)nc1` were < 4.52 and 4.68.
Taken in the same sequence, the figures for `Cn1cc(-c2ccc(S(=O)(=O)N3CCC(Nc4ccc(C(F)(F)F)cn4)CC3)cc2)cn1` were 5.74 and 8.24.
Taken in the same sequence, the figures for `Cn1cc(-c2ccc(N(C(=O)NCC3CCCCC3)[C@H]3CC[C@H](Nc4ccc(C#N)cn4)CC3)cc2)cn1` were 7.00 and < 4.00.
With `N#Cc1ccc(N[C@H]2CC[C@H](N(C(=O)NCc3ccccc3)c3ccccc3)CC2)nc1`, the results for the negative-log IC50 (pIC50) on CDK9/cyclin T1, at CDK12/Cyclin K and against CDK2/Cyclin A2 were < 4.52, 7.20 and 4.25, respectively. Also, the chromatographic logD in data set [1] came out at 3.3. In data set [2], this compound had a solubility of 4 µg/mL (≈ 9.4 µM).
On to `CC(=O)N(c1ccc(-c2cnn(C)c2)cc1)[C@H]1CC[C@@H](Nc2ccc(C#N)cn2)CC1`, for which the pIC50 at CDK12/Cyclin K was < 4.52; against CDK2/Cyclin A2, < 4.00.
Taken in the same sequence, the figures for `COC(=O)N(c1ccc(-c2cnn(C)c2)cc1)[C@H]1CC[C@H](Nc2ccc(C#N)cn2)CC1` were 6.70 and 5.80.
Taken in the same sequence, the figures for `CC(=O)N(c1ccc(-c2cnn(C)c2)cc1)[C@H]1CC[C@H](Nc2ccc(C#N)cn2)CC1` were 6.89 and 6.33.
As for `Cn1cc(-c2ccc(S(=O)(=O)N3CCC(Nc4cccc(C#N)n4)CC3)cc2)cn1`, the figures for the pIC50 on CDK12/Cyclin K and against CDK2/Cyclin A2 were < 4.52 and 4.34, respectively.
As to `Cn1cc(-c2ccc(CN3CCC(Nc4ccc(C#N)cn4)CC3)cc2)cn1`, the negative-log IC50 (pIC50) on CDK12/Cyclin K is 4.80.
In the case of `Cn1cc(-c2ccc(N(C(=O)OCc3ccccc3)[C@H]3CC[C@H](Nc4ccc(C#N)cn4)CC3)cc2)cn1`, the negative logarithm of the IC50 (pIC50) was 6.19 on CDK12/Cyclin K and 5.60 on CDK2/Cyclin A2.
Regarding `Cn1cccc(-c2ccc(N(C(=O)NCc3ccccc3)[C@H]3CC[C@H](Nc4ccc(C#N)cn4)CC3)cc2)c1=O`, the results for the pIC50 against CDK9/cyclin T1, on CDK12/Cyclin K and against CDK2/Cyclin A2 were 4.82, 6.60 and 4.74, respectively. This compound returned a chromatographic logD in [1] of 2.7. Further, in data set [2], the solubility is 4.7 µg/mL (≈ 8.82 µM).
For `Cn1cc(-c2ccc(N(C(=O)CCc3ccccc3)[C@H]3CC[C@H](Nc4ccc(C#N)cn4)CC3)cc2)cn1`, the pIC50 on CDK12/Cyclin K is 6.80; against CDK2/Cyclin A2, 5.54.
In the case of `Cn1cc(-c2ccc(N([C@H]3CC[C@H](Nc4ccc(C#N)cn4)CC3)S(C)(=O)=O)cc2)cn1`, the values for the pIC50 on CDK12/Cyclin K and at CDK2/Cyclin A2 were 6.96 and 7.51, respectively.
`CN(C)C/C=C/C(=O)Nc1ccc(C(=O)N2CCC[C@@H](Nc3ncc(Cl)c(-c4c[nH]c5ccccc45)n3)C2)cc1`: the TDI result in data set [4] was “Active”.
As to `N#Cc1ccc(N[C@H]2CC[C@H](N(C(=O)NCc3ccccc3)c3ccc(-c4cccnc4)cc3)CC2)nc1`, the pIC50 was < 4.52 against CDK9/cyclin T1, 7.23 at CDK12/Cyclin K and < 4.00 against CDK2/Cyclin A2. Also, in data set [1], the chromatographic logD worked out at 3. Further, in data set [2], the solubility was 0.67 µg/mL (≈ 1.33 µM). Besides, the Papp at 3 h, 10 µM in data set [3] is 28 ×10⁻⁶ cm/s.
On to `Cn1c(-c2ccc(N(C(=O)NCc3ccccc3)[C@H]3CC[C@H](Nc4ccc(C#N)cn4)CC3)cc2)cccc1=O`, for which the pIC50 against CDK9/cyclin T1 is < 4.52; at CDK12/Cyclin K, 6.51; against CDK2/Cyclin A2, 4.57. This compound yielded a chromatographic logD in data set [1] of 2.6. For the same compound, in data set [2], the solubility was < 0.09 µg/mL.
